Source: ChEMBL document CHEMBL2203144, “Synthesis and evaluation of antimicrobial activity of 4H-pyrimido[2,1-b]benzothiazole, pyrazole and benzylidene derivatives of curcumin” (Eur J Med Chem, 2012)
Activity calls are given as the source filed them. No cut-off for these calls is given here.

Assays:
Staphylococcus aureus = assay: Antibacterial activity against Staphylococcus aureus ATCC 11632 after 24 hrs by broth microdilution method; assay type: functional
Procedure, shortened: (§1)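 Microwell broth dilution in brain heart infusion broth (nutrient broth adjusted to pH 7.0). Inoculum from 16 h cultures, adjusted to 0.5 McFarland (1.5 × 10⁸ CFU/mL). 10 µL compound (serial dilutions 20 down to 0.625 or 0.312 µM/mL) plus 10 µL culture added to 150 µL broth. Incubated 24 h at 37 °C. MIC95 is the lowest concentration with no turbidity. Ciprofloxacin reference; inoculum and broth controls.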

Bacillus cereus = assay: Antibacterial activity against Bacillus cereus MTCC 7350 after 24 hrs by broth microdilution method; assay type: functional; procedure, shortened: as §1
Aspergillus flavus [1] = assay: Antifungal activity against Aspergillus flavus after 72 hrs by agar disk diffusion method; assay type: functional
Procedure, shortened: (§2)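 Sterile filter-paper discs dipped in the acetone dilutions of compound (20–0.315 µM/mL), then dried to remove acetone. Sabouraud dextrose agar plates spread with 1 mL fungal culture. Discs placed aseptically; one drug-free disc served as growth control; fluconazole reference. Plates incubated upright 72 h at 28 °C. Zone of inhibition measured in mm with a scale.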

Aspergillus flavus [2] = assay: Antifungal activity against Aspergillus flavus after 72 hrs by broth dilution method; assay type: functional
Procedure, shortened: (§3)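 Compounds and fluconazole reference were dissolved in acetone at 120 µM/mL and serially diluted to 20–0.315 µM/mL. 10 µL compound plus 10 µL fungal culture broth added to 150 µL Sabouraud dextrose medium per well. Optical density recorded, then incubated 72 h at 28 °C. MIC95 taken from absence of turbidity. Acetone-at-same-dilution solvent control.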

Aspergillus niger [3] = assay: Antifungal activity against Aspergillus niger after 72 hrs by broth dilution method; assay type: functional; procedure, shortened: as §3
Pseudomonas aeruginosa = assay: Antibacterial activity against Pseudomonas aeruginosa ATCC 23564 after 24 hrs by broth microdilution method; assay type: functional; procedure, shortened: as §1
[4] = Cytotoxicity against human L123 cells after 48 hrs by MTT assay; assay type: cell-based
Procedure, shortened: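 MTT assay. 2×10³ cells per well in MEM + 10% FBS, attached 24 h, then treated at 5, 10, 20, 50 and 100 µM/mL for 48 h; controls received medium with 0.2% DMSO. Duplicate treatments. Cells PBS-washed, given MTT (stock 1 mg/mL) for 4 h at 37 °C. Formazan dissolved in DMSO, read at 590 nm. IC50 is the concentration reducing viability by 50%.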

Providencia rettgeri = assay: Antibacterial activity against Providencia rettgeri DRDE after 24 hrs by broth microdilution method; assay type: functional; procedure, shortened: as §1
Aspergillus fumigatus [5] = assay: Antifungal activity against Aspergillus fumigatus after 72 hrs by broth dilution method; assay type: functional; procedure, shortened: as §3
Salmonella typhi = assay: Antibacterial activity against Salmonella typhi ATCC 15499 after 24 hrs by broth microdilution method; assay type: functional, Salmonella enterica subsp. enterica serovar Typhi
Procedure, shortened: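 Broth microdilution in brain heart infusion broth in microwells. Inoculum was prepared from 16 h cultures adjusted to the 0.5 McFarland standard (1.5 × 10⁸ CFU/mL). Compounds were serially diluted from 20 down to 0.625 µM/mL and added to the broth, followed by the bacterial culture. Plates were incubated 24 h at 37 °C, with optical density read. MIC95 was the lowest concentration giving no turbidity. Inoculum and broth controls were included.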

Aspergillus fumigatus [6] = assay: Antifungal activity against Aspergillus fumigatus after 72 hrs by agar disk diffusion method; assay type: functional; procedure, shortened: as §2
Escherichia coli = assay: Antibacterial activity against Escherichia coli ATCC 35218 after 24 hrs by broth microdilution method; assay type: functional; procedure, shortened: as §1
Aspergillus niger [7] = assay: Antifungal activity against Aspergillus niger after 72 hrs by agar disk diffusion method; assay type: functional; procedure, shortened: as §2
[8] = Salmonella enterica subsp. enterica serovar Typhi

Row | SMILES | MIC95 (Staphylococcus aureus) | MIC95 (Bacillus cereus) | inhibition zone (IZ) (Aspergillus flavus [1]) | MIC95 (Aspergillus flavus [2]) | MIC95 (Aspergillus niger [3]) | MIC95 (Pseudomonas aeruginosa) | IC50 [4] | MIC95 (Providencia rettgeri) | MIC95 (Aspergillus fumigatus [5]) | MIC95 (Salmonella typhi) | inhibition zone (IZ) (Aspergillus fumigatus [6]) | MIC95 (Escherichia coli) | inhibition zone (IZ) (Aspergillus niger [7]) | MIC95 (Salmonella typhi; [8])
1 | COc1cc(C=C(C(=O)/C=C/c2ccc(O)c(OC)c2)C(=O)/C=C/c2ccc(O)c(OC)c2)ccc1O | 2.5 uM/ml | 1.25 uM/ml | 20 mm | 1.25 uM/ml | inactive | 2.5 uM/ml | > 100 uM/ml | 2.5 uM/ml | inactive | 5 uM/ml | inactive | inactive | inactive | –
2 | COc1cc(/C=C/C(=O)C(=Cc2ccccc2O)C(=O)/C=C/c2ccc(O)c(OC)c2)ccc1O | 1.25 uM/ml | 1.25 uM/ml | inactive | inactive | 2.5 uM/ml | 1.25 uM/ml | 50 uM/ml | 1.25 uM/ml | 2.5 uM/ml | 5 uM/ml | 20 mm | 2.5 uM/ml | 17 mm | –
3 | OC(Cn1cncn1)(Cn1cncn1)c1ccc(F)cc1F [FLUCONAZOLE] | – | – | 25 mm | 1.25 uM/ml | 2.5 uM/ml | – | – | – | 1.25 uM/ml | – | 22 mm | – | 18 mm | –
4 | O=C(O)c1cn(C2CC2)c2cc(N3CCNCC3)c(F)cc2c1=O [CIPROFLOXACIN] | 1.25 uM/ml | 0.625 uM/ml | – | – | – | 1.25 uM/ml | – | 1.25 uM/ml | – | 2.5 uM/ml | – | 1.25 uM/ml | – | –
5 | COc1cc(/C=C/C(=O)C2=C(/C=C/c3ccc(O)c(OC)c3)N=C3Sc4ccccc4N3C2c2c(Cl)cccc2Cl)ccc1O (centres undefined) | inactive | 5 uM/ml | inactive | inactive | inactive | 20 uM/ml | > 100 uM/ml | 10 uM/ml | inactive | – | inactive | 20 uM/ml | inactive | inactive
6 | COc1cc(/C=C/C(=O)C2=C(/C=C/c3ccc(O)c(OC)c3)N=C3Sc4ccccc4N3C2c2ccc(O)c(OC)c2)ccc1O (centres undefined) | inactive | 2.5 uM/ml | 11 mm | 12 uM/ml | inactive | 5 uM/ml | – | 10 uM/ml | inactive | 10 uM/ml | inactive | 10 uM/ml | inactive | –
7 | COc1cc(/C=C/C(=O)C2=C(/C=C/c3ccc(O)c(OC)c3)N=C3Sc4ccccc4N3C2c2ccc(Cl)cc2)ccc1O (centres undefined) | inactive | 5 uM/ml | inactive | inactive | inactive | 20 uM/ml | > 100 uM/ml | inactive | inactive | – | inactive | 10 uM/ml | inactive | inactive
8 | COc1cc(/C=C/c2cc(/C=C/c3ccc(O)c(OC)c3)n(C(=O)c3ccncc3)n2)ccc1O | 1.25 uM/ml | inactive | 22 mm | 2.5 uM/ml | 2.5 uM/ml | 1.25 uM/ml | > 100 uM/ml | inactive | inactive | 5 uM/ml | inactive | 2.5 uM/ml | 18 mm | –
9 | COc1cc(/C=C/C(=O)C2=C(/C=C/c3ccc(O)c(OC)c3)N=C3Sc4ccccc4N3C2c2ccc(C)cc2)ccc1O (centres undefined) | 20 uM/ml | 5 uM/ml | inactive | inactive | inactive | inactive | – | 20 uM/ml | inactive | – | inactive | 10 uM/ml | inactive | inactive
10 | COc1cc(/C=C/c2cc(/C=C/c3ccc(O)c(OC)c3)n(C(N)=S)n2)ccc1O | 1.25 uM/ml | 0.625 uM/ml | 20 mm | 1.25 uM/ml | 2.5 uM/ml | 2.5 uM/ml | – | 1.25 uM/ml | 2.5 uM/ml | 2.5 uM/ml | 25 mm | inactive | 22 mm | –
11 | COc1cc(/C=C/C(=O)C2=C(/C=C/c3ccc(O)c(OC)c3)N=C3Sc4ccccc4N3C2c2ccc([N+](=O)[O-])cc2)ccc1O (centres undefined) | inactive | 2.5 uM/ml | inactive | inactive | 10 uM/ml | 10 uM/ml | > 100 uM/ml | 10 uM/ml | 20 uM/ml | 20 uM/ml | 15 mm | 5 uM/ml | 10 mm | –
12 | COc1cc(/C=C/C(=O)C2=C(/C=C/c3ccc(O)c(OC)c3)N=C3Sc4ccccc4N3C2c2ccc(O)cc2)ccc1O (centres undefined) | 1.25 uM/ml | 2.5 uM/ml | inactive | inactive | inactive | 10 uM/ml | – | inactive | 5 uM/ml | 20 uM/ml | 12 mm | 5 uM/ml | inactive | –
13 | COc1cc(/C=C/C(=O)C(=Cc2ccccc2)C(=O)/C=C/c2ccc(O)c(OC)c2)ccc1O | 1.25 uM/ml | 0.625 uM/ml | inactive | inactive | inactive | inactive | – | 0.625 uM/ml | 2.5 uM/ml | 2.5 uM/ml | 15 mm | 1.25 uM/ml | inactive | –
14 | COc1cc(/C=C/c2cc(/C=C/c3ccc(O)c(OC)c3)n(C(N)=O)n2)ccc1O | inactive | inactive | inactive | inactive | 5 uM/ml | 5 uM/ml | – | 2.5 uM/ml | 1.25 uM/ml | – | 20 mm | 2.5 uM/ml | 15 mm | inactive
15 | COc1cc(/C=C/C(=O)CC(=O)/C=C/c2ccc(O)c(OC)c2)ccc1O [CURCUMIN] | 20 uM/ml | 10 uM/ml | inactive | inactive | 20 uM/ml | inactive | – | 20 uM/ml | 20 uM/ml | 20 uM/ml | 12 mm | 20 uM/ml | 9 mm | –
